Assay [1] relates to K562. Nature of the assay: In vitro antitumor activity against human erythroleukemia K-562 cells. Type of assay: functional. The procedure, abridged: (§1)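 L1210 and K-562 cells grown in RPMI 1640 with 10% fetal calf serum plus penicillin/streptomycin. Suspensions of 10^3–10^4 cells/mL were plated, and compound (Me2SO stock diluted in medium) was added the following day. Final Me2SO was 0.5%, with two wells per concentration. Cells were counted by Coulter counter at 5–6 days. ID50 was taken from log-log concentration vs cell number plots, with untreated controls as 100%.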

Assay [2] has as its system L1210. Nature of the assay: In vitro antitumor activity against mouse […] leukemia L1210 cells. Type of assay: functional. The procedure, abridged: as §1
Another assay has as its system MDAY-D2. Put plainly: In vitro antitumor activity (tumor cell growth inhibition) against MDAY-D2 cells. It counts as functional, Mus musculus. The method in brief: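 MDAY-D2 cells in Alpha MEM with 10% fetal calf serum, penicillin and streptomycin. Seeded at 10^3–10^4 cells/mL. Next day, compound dissolved in Me2SO and diluted in medium was added (final 0.5% Me2SO), with duplicate wells per concentration. Coulter counts after 5–6 days, before controls reached maximal density. ID50 was read from log-log plots of concentration vs cell number, with controls as 100%.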

The test system of assay [3] is K562. Nature of the assay: In vitro antitumor activity (tumor cell growth inhibition) against human erythroleukemia K-562 cells. Type of assay: functional. The procedure, abridged: as §1
Assay [4] deals with K562. Nature of the assay: In vitro antitumor activity (tumor cell growth inhibition) against human erythroleukemia K-562. It counts as functional. The method in brief:
as §1

In assay [5] the test system is L1210. Put plainly: In vitro antitumor activity (tumor cell growth inhibition) against mouse […] leukemia L1210. It counts as functional. The method in brief: as §1
The test system of assay [6] is L1210. Nature of the assay: In vitro antitumor activity against mouse […] leukemia L1210. Type of assay: functional. The method in brief:
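L1210 cells in RPMI 1640 with 10% fetal calf serum and penicillin/streptomycin were seeded at 10^3-10^4 cells/mL. Compounds were dissolved in Me2SO, diluted in medium, and added the next day (final 0.5% Me2SO, matching controls), in duplicate wells. After 5-6 days, before controls peaked, cells were Coulter-counted. ID50 was read from log-log concentration vs cell-number plots, with controls as 100%.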

Structures are written as SMILES. Values joined by “and” are separate entries in the source; they are usually repeats but may differ in a detail not shown here. Equal entries are not always repeated.

This is an account of results in ChEMBL document CHEMBL1122155, “Synthesis and biological evaluation of novel pyrimidine nucleoside analogues of 1,4-oxathiane, 1,4-dithiane, and 1,4-dioxane” (1982).

For the molecule `O=c1[nH]c(=O)n(C2COCCS2)cc1F` (stereo not drawn), the ID50 in the assay on K562 [1] is >1.06 mM l-1 and >1.05 mM l-1; in the assay with L1210 [2] it was more than 1060 µM; in the assay with MDAY-D2, 4600 µM.

As to `O=c1ccn(C2CSCCS2)c(=O)[nH]1` (stereo not drawn), the ID50 in the assay on K562 [1] was more than 1050 µM; in the assay with L1210 [2], 240 µM.

With `O=c1[nH]c(=O)n(C2COCCO2)cc1F` (stereo not drawn), the ID50 with K562 [1] is >1.09 mM l-1 and >0.97 mM l-1; in the assay on L1210 [2], more than 970 µM; in the assay with MDAY-D2 it was more than 1000 µM.

Take `O=c1[nH]c(=O)n(C2CSCCS2)cc1F` (stereo not drawn): the ID50 was more than 1020 µM in the assay with K562 [1]; 0.65 mM l-1 and 0.23 mM l-1 with L1210 [2]; 500 µM with MDAY-D2.

`O=c1[nH]c(=O)n(C2COCC[S+]2[O-])cc1F` (stereo not drawn): the values for the ID50 in the assay with K562 [1] and in the assay on K562 [3] were more than 1010 µM and more than 990 µM, respectively.

With `O=c1[nH]c(=O)n(C2CSCCO2)cc1F` (stereo not drawn), the ID50 in the assay with K562 [1] was >1 mM l-1 and 0.46 mM l-1; in the assay on L1210 [2], more than 1010 µM; in the assay on MDAY-D2, 1400 µM.

Take `O=c1[nH]c(=O)n(C2=COCCS2)cc1F`: the ID50 in the assay on K562 [4] was 380 µM; with L1210 [5], 20 µM.

For `Cc1cn(C2CSCCS2)c(=O)[nH]c1=O` (stereo not drawn), the ID50 in the assay with K562 [1] is 670 µM; in the assay with L1210 [2], 0.23 mM l-1 and 0.21 mM l-1.

Take `O=c1[nH]cc(F)c(=O)[nH]1` [FLUOROURACIL]: the ID50 is 0.0023 mM l-1 and 0.0046 mM l-1 in the assay on K562 [1]; 0.2 µM in the assay on MDAY-D2.

Take `O=c1[nH]c(=O)n(C2CCCO2)cc1F` (stereo not drawn) [TEGAFUR]: the ID50 in the assay with L1210 [6] was found to be 8.4 µM.
